Assay results from ChEMBL document CHEMBL3352193, “Synthesis of novel substituted purine derivatives and identification of the cell death mechanism” (Eur J Med Chem, 2015).
The source made the active and inactive calls. The rule behind the calls is not given here.

What was measured:
Huh-7 [1] = experiment: Cytotoxicity against human HuH7 cells at 2.5 to 40 uM after 72 hrs by SRB assay; type: functional, cell-based
Procedure, shortened: (§1)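 SRB screen. Cells seeded at 2000–10,000/well and treated next day for 72 h with 40, 20, 10, 5 and 2.5 µM (DMSO under 1%). TCA fixation, 0.4% SRB staining, Tris solubilization, absorbance at 515 nm. Growth inhibition calculated relative to DMSO-only wells. IC50 derived from the five-concentration inhibition percentages.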

HCT-116 = experiment: Cytotoxicity against human HCT116 cells at 2.5 to 40 uM after 72 hrs by SRB assay; type: functional, cell-based; procedure, shortened: as §1
T47D [2] = experiment: Cytotoxicity against human T47D cells at 2.5 to 40 uM after 72 hrs by SRB assay; type: functional, cell-based; procedure, shortened: as §1
[3] = Cytotoxicity against human HuH7 cells after 72 hrs by SRB assay; type: functional, cell-based; conditions: Huh-7, 72 h
Procedure, shortened: (§2)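 Sulforhodamine B assay. Cells seeded at 2000–10,000/well and treated the next day in triplicate with ten concentrations (DMSO vehicle, under 1% final) for 24, 48 or 72 h at 37 °C, 5% CO2. Fixed with ice-cold TCA for 1 h at 4 °C, stained with 0.4% SRB in 1% acetic acid, dye solubilized in 10 mM Tris base, A515 read. % inhibition = 100 × (1 − OD drug/OD DMSO). IC50 taken from dose–response curves.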

[4] = Cytotoxicity against human HCT116 cells after 72 hrs by SRB assay; type: functional, cell-based; conditions: HCT-116, 72 h; procedure, shortened: as §1
T47D [5] = experiment: Cytotoxicity against human T47D cells after 72 hrs by SRB assay; type: functional, cell-based
HepG2 = experiment: Cytotoxicity against human HepG2 cells after 72 hrs by SRB assay; type: functional, cell-based; conditions: HepG2, 72 h; procedure, shortened: as §2
[6] = Cytotoxicity against human Hep3B cells after 72 hrs by SRB assay; type: functional, cell-based, Hep 3B2
Procedure, shortened: (§3)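 Liver cancer cell panel, SRB assay after 72 h exposure to ten concentrations (DMSO vehicle under 1%). TCA-fixed, SRB-stained, absorbance at 515 nm. Percent cell death calculated against DMSO-only wells, and IC50 read from dose–response curves.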

PLC = experiment: Cytotoxicity against human PLC cells after 72 hrs by SRB assay; type: functional, cell-based; procedure, shortened: as §3
[7] = Cytotoxicity against human SKHEP1 cells after 72 hrs by SRB assay; type: functional, cell-based; conditions: SK-HEP1, 72 h; procedure, shortened: as §3
[8] = Cytotoxicity against human Mahlavu cells after 72 hrs by SRB assay; type: functional, cell-based; procedure, shortened: as §2
[9] = Cytotoxicity against human FOCUS cells after 72 hrs by SRB assay; type: functional, cell-based; procedure, shortened: as §2
[10] = Cytotoxicity against human SNU182 cells after 72 hrs by SRB assay; type: functional, cell-based; conditions: SNU-182, 72 h; procedure, shortened: as §3
[11] = Cytotoxicity against human SNU475 cells after 72 hrs by SRB assay; type: functional, cell-based, SNU-475; conditions: Homo sapiens, SNU-475, 72 h; read-out: IC50; procedure, shortened: as §3
Huh-7 [12] = experiment: Cytotoxicity against human HuH7 cells assessed as condensed apoptotic nuclei after 72 hrs by Hoechst […] staining-based fluorescence microscopy; type: functional, cell-based
FOCUS = experiment: Cytotoxicity against human FOCUS cells assessed as condensed apoptotic nuclei after 72 hrs by Hoechst […] staining-based fluorescence microscopy; type: functional, cell-based
Mahlavu [13] = experiment: Induction of apoptosis in human Mahlavu cells assessed as PARP cleavage at IC50 after 72 hrs by Western blotting analysis; type: functional, cell-based
Mahlavu [14] = experiment: Induction of […] in human Mahlavu cells assessed as PARP cleavage at IC50 after 72 hrs by Western blotting analysis; type: functional, cell-based
Mahlavu [15] = experiment: Induction of apoptosis in human Mahlavu cells assessed as Bcl2 expression at IC50 after 72 hrs by Western blotting analysis; type: functional, cell-based
Mahlavu [16] = experiment: Induction of apoptosis in human Mahlavu cells assessed as total cytochrome c level at IC50 after 72 hrs by Western blotting analysis; type: functional, cell-based
Huh-7 [17] = experiment: Reduction in intrinsic cellular ATP consumption in human HuH7 cells at IC50 after 24 hrs by bioluminescence assay; type: functional, cell-based
Procedure, shortened: (§4)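 Cells treated for 24 h, with staurosporine as positive control and DMSO-only controls. 20 µg lysate protein in kinase buffer (40 mM Tris-HCl pH 7.6, 20 mM MgCl2, 0.1 mg/ml BSA), no exogenous ATP added. Luciferase ATP-detection reagent added, 10 min in the dark at room temperature, then luminescence read. Higher signal taken as reduced ATP consumption.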

Mahlavu [18] = experiment: Reduction in intrinsic cellular ATP consumption in human Mahlavu cells at IC50 after 24 hrs by bioluminescence assay; type: functional, cell-based; procedure, shortened: as §4

Compound	inhibition (Huh-7 [1])	inhibition (HCT-116)	inhibition (T47D [2])	IC50 [4]	IC50 (T47D [5])	other results
CN(C)CCNCCn1cnc2c(N)ncnc21	inactive	inactive	inactive			
CN1CCN(NCCn2cnc3c(N)ncnc32)CC1	inactive	inactive	inactive			
Cc1ccc(S(=O)(=O)n2cnc3c(N4CCC(C)CC4)ncnc32)cc1				14.6 µM	22.5 µM	IC50 [3]: 17.8 µM
Nc1ncnc2c1ncn2CCN1CCN(CCN2CCOCC2)CC1	inactive	inactive	inactive			
CCOC(=O)Cn1cnc2c(N3CCN(c4ccc(C(F)(F)F)cc4)CC3)ncnc21			inactive	72.4 µM		IC50 [3]: 53.3 µM
Fc1ccc(CNc2ncnc3[nH]cnc23)c(F)c1	inactive	inactive	inactive			
Nc1ncnc2c1ncn2CCNCCN1CCOCC1	inactive	inactive	inactive			
CCNCCNCCn1cnc2c(N)ncnc21	inactive	inactive	inactive			
CCOC(=O)Cn1cnc2c(NCc3ccc(Cl)cc3Cl)ncnc21	inactive	inactive			99.9 µM	
Nc1ncnc2c1ncn2CCNCCN1CCCC1	inactive	inactive	inactive			
COc1ccc(CNc2ncnc3[nH]cnc23)cc1	inactive		inactive	86.6 µM		
Nc1nc(F)nc2c1ncn2[C@@H]1O[C@H](CO)[C@@H](O)[C@@H]1O [FLUDARABINE]				6.6 µM	46.2 µM	IC50 [3]: 60.1 µM
Cc1ccc(S(=O)(=O)n2cnc3c(NC4CC4)ncnc32)cc1	inactive	inactive	inactive			
CCOC(=O)Cn1cnc2c(NCc3cccc(C(F)(F)F)c3)ncnc21	inactive		inactive	> 200 µM		
OCCN1CCN(c2[nH]cnc3ncnc2-3)CC1	inactive	inactive	inactive			
Cc1ccc(S(=O)(=O)n2cnc3c(N4CCN(c5ccc(C(F)(F)F)cc5)CC4)ncnc32)cc1				4.5 µM	42.7 µM	IC50 [3]: 1.4 µM; IC50 (HepG2): 1200 nM; IC50 [6]: 2900 nM; IC50 (PLC): 3.7 µM; IC50 [7]: 1700 nM; IC50 [8]: 1000 nM; IC50 [9]: 1000 nM; IC50 [10]: 8.4 µM; IC50 [11]: 5.4 µM; Activity (Huh-7 [12]): Active; Activity (FOCUS): Active; Activity (Mahlavu [13]): inactive; Activity (Mahlavu [14]): inactive; Activity (Mahlavu [15]): inactive; Activity (Mahlavu [16]): inactive; Activity (Huh-7 [17]): Active; Activity (Mahlavu [18]): Active
O=CN1CCN(c2ncnc3[nH]cnc23)CC1	inactive	inactive	inactive			
CC1CCN(c2ncnc3c2ncn3C2CCCC2)CC1				16.6 µM	21 µM	IC50 [3]: 17.4 µM
CC1CCN(c2ncnc3[nH]cnc23)CC1	inactive	inactive	inactive			

Compound	inhibition (Huh-7 [1])	inhibition (HCT-116)	inhibition (T47D [2])	IC50 [4]	IC50 (T47D [5])	other results
FC(F)(F)c1cccc(CNc2ncnc3[nH]cnc23)c1			inactive	102 µM		IC50 [3]: 68.3 µM
OCCNc1ncnc2[nH]cnc12	inactive	inactive	inactive			
Cc1ccc(S(=O)(=O)n2cnc3c(NCCC4C=CCCC4)ncnc32)cc1 (centres undefined)				8.7 µM	34.5 µM	IC50 [3]: 9.4 µM
OC[C@H]1O[C@@H](n2cnc3c2N=CNC[C@H]3O)C[C@@H]1O	inactive	inactive	inactive			
Nc1ncnc2c1ncn2CCNCCNc1ccccc1	inactive	inactive	inactive			
c1ccc(CN2CCC(Nc3ncnc4[nH]cnc34)CC2)cc1	inactive	inactive	inactive			
c1ccc(NCCNc2ncnc3[nH]cnc23)cc1	inactive		inactive	132 µM		
O=c1[nH]cc(F)c(=O)[nH]1 [FLUOROURACIL]				6 µM	7.9 µM	
CC(C)NCCNCCn1cnc2c(N)ncnc21	inactive	inactive	inactive			
COc1ccc(CNc2ncnc3c2ncn3S(=O)(=O)c2ccc(C)cc2)cc1	inactive	inactive	inactive			
C1=CC(CCNc2ncnc3[nH]cnc23)CCC1 (centres undefined)				12.9 µM	40.3 µM	IC50 [3]: 14.2 µM
CCOC(=O)Cn1cnc2c(N3CCN(CCO)CC3)ncnc21	inactive	inactive	inactive			
Cc1ccc(S(=O)(=O)n2cnc3c(NCc4ccc(Cl)cc4Cl)ncnc32)cc1				28.1 µM	47.6 µM	IC50 [3]: 26.9 µM
c1nc(NC2CC2)c2nc[nH]c2n1	inactive	inactive	inactive			
Clc1ccc(CNc2ncnc3[nH]cnc23)c(Cl)c1	inactive	inactive			147 µM	
Nc1nc(Cl)nc2c1ncn2[C@H]1C[C@H](O)[C@@H](CO)O1 [CLADRIBINE]				0.3 µM	0.7 µM	IC50 [3]: 1.8 µM
Cc1ccc(S(=O)(=O)n2cnc3c(NCc4ccc(F)cc4F)ncnc32)cc1	inactive	inactive			116 µM	
Cc1ccc(S(=O)(=O)n2cnc3c(Cl)ncnc32)cc1				22.8 µM	13.9 µM	IC50 [3]: 20.8 µM
Nc1ncnc2c1ncn2CCN1CCN(CCO)CC1	inactive	inactive	inactive			
